Source: ChEMBL document CHEMBL1134468 (J Med Chem, 2001)
Where a SMILES comes first, the peptide text is derived from it. Bridges are numbered along the chain shown (N, C = ends). Roman numbers before positions name the chains, in order. [ ]: non-standard residue; d: D form. Dap = NC[C@H](N)C(=O)O

How the values were obtained:
[1] = biological target: T1, Neuropeptide Y receptor type 4 (Homo sapiens, UniProt P50391); test: Agonist potency for the inhibition of Forskolin stimulated cAMP synthesis in cells expressing cloned Y4 receptors(no effect at <20000 nM); type: functional
T1 sequence (P50391 whole entry): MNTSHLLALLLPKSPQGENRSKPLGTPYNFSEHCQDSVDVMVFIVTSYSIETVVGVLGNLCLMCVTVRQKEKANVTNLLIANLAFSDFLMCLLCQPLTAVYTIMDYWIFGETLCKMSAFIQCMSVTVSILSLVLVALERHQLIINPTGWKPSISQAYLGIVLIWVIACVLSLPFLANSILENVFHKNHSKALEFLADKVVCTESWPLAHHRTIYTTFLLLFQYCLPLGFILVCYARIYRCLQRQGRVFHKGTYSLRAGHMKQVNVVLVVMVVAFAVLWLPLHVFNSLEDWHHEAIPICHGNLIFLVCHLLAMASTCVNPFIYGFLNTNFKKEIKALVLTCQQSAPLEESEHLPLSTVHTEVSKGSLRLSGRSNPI
Outline: (§1)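 Inhibition of forskolin-driven cAMP synthesis in cells expressing the Y4 receptor, with PP run as the reference control.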

[2] = biological target: T2, Neuropeptide Y receptor type 5 (Homo sapiens, UniProt Q15761); test: Agonist potency for the inhibition of Forskolin stimulated cAMP synthesis in cells expressing cloned Y5 receptors(no effect at <20000 nM); type: functional
T2 sequence (Q15761 whole entry): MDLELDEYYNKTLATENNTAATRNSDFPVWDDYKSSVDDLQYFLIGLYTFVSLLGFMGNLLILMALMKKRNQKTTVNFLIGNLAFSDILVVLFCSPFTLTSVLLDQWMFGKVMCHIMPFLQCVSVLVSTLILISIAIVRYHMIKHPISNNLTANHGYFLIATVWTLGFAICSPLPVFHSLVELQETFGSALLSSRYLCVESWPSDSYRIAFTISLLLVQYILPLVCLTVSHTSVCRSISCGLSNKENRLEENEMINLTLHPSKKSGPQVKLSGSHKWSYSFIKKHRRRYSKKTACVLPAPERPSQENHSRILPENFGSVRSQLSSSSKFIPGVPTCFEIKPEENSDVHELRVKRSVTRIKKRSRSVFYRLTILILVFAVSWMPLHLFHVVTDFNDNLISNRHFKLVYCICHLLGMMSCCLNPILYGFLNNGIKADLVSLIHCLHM

[3] = biological target: Neuropeptide Y receptor type 2 (Homo sapiens) (UniProt P49146); test: Agonist potency for the inhibition of Forskolin stimulated cAMP synthesis in cells expressing cloned Y2 receptors; no effect means no agonist activity at <20 000 nM
[4] = biological target: T2, Neuropeptide Y receptor type 5; test: Agonist potency for the inhibition of Forskolin stimulated cAMP synthesis in cells expressing cloned Y5 receptors; type: functional
[5] = biological target: T2, Neuropeptide Y receptor type 5; test: Affinity for cloned Y5 receptor using [125I]PYY as radioligand
[6] = biological target: T3, Neuropeptide Y receptor type 1 (Homo sapiens, UniProt P25929); test: Affinity for cloned Y1 receptor using [125I]PYY as radioligand
T3 sequence (P25929 whole entry): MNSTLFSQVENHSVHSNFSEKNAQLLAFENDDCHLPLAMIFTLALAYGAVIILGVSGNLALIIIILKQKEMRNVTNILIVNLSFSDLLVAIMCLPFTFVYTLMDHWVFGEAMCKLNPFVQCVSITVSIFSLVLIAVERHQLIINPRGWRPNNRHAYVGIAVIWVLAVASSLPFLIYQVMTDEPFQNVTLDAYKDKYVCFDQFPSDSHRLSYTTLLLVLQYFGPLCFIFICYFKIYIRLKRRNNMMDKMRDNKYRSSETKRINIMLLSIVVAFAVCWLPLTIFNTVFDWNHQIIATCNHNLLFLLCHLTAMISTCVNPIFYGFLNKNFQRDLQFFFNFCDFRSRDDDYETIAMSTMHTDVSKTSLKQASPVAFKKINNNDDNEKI

[7] = biological target: T4, Neuropeptide Y receptor type 1 (Homo sapiens) (UniProt P25929); test: Selectivity ratio of Y1/Y2/Y4/Y5; 1/790/3/1640
T4 sequence (whole entry): T3 sequence (P25929 whole entry)

[8] = biological target: T5, Neuropeptide Y receptor type 2 (Homo sapiens, UniProt P49146); test: Agonist potency for the inhibition of Forskolin stimulated cAMP synthesis in cells expressing cloned Y2 receptors; type: functional
T5 sequence (P49146 whole entry): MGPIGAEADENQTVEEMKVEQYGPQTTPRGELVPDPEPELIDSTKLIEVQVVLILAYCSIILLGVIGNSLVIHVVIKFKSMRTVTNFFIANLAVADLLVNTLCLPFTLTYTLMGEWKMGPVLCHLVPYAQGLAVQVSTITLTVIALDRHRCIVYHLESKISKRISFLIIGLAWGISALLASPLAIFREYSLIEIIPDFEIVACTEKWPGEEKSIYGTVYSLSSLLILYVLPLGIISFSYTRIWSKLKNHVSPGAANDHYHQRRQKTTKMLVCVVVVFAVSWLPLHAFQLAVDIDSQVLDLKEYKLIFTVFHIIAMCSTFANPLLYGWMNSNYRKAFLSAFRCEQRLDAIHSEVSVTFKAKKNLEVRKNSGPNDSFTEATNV

[9] = biological target: T5, Neuropeptide Y receptor type 2; test: Affinity for cloned Y2 receptor using [125I]PYY as radioligand
[10] = biological target: T1, Neuropeptide Y receptor type 4; test: Agonist potency for the inhibition of Forskolin stimulated cAMP synthesis in cells expressing cloned Y4 receptors; type: functional; outline: as §1
[11] = biological target: T1, Neuropeptide Y receptor type 4; test: Affinity for cloned Y4 receptor using [125I]PP as radioligand

EC50 [1] | EC50 [2] | EC50 [3] | EC50 [4] [nM] | Ki [5] [nM] | Ki [6] [nM] | Selectivity [7] | EC50 [8] [nM] | Ki [9] [nM] | EC50 [10] [nM] | Ki [11] [nM] | Structure (SMILES)
Not Active | Not Active | Not Active |  |  |  |  |  |  |  |  | CC[C@H](C)[C@H](N)C(=O)N[C@H]1CCC(=O)NC[C@@H](C(=O)N[C@@H](Cc2ccc(O)cc2)C(=O)N[C@@H](CCCN=C(N)N)C(=O)N[C@@H](CC(C)C)C(=O)N[C@@H](CCCN=C(N)N)CN[C@@H](Cc2ccc(O)cc2)C(N)=O)NC(=O)[C@@H]2CCCN2C(=O)[C@@H](NC(=O)[C@@H](N)[C@@H](C)CC)CCC(=O)NC[C@@H](C(=O)N[C@@H](Cc2ccc(O)cc2)C(=O)N[C@@H](CCCN=C(N)N)C(=O)N[C@@H](CC(C)C)C(=O)N[C@@H](CCCN=C(N)N)CN[C@@H](Cc2ccc(O)cc2)C(N)=O)NC(=O)[C@@H]2CCCN2C1=O
 |  |  | 2050 | 115 | 0.07 | Y1/Y4/Y2/Y5 | 983 | 55 | 2.5 | 0.26 | CC[C@H](C)[C@H](N)C(=O)N[C@H]1CCC(=O)NC[C@@H](C(=O)N[C@@H](Cc2ccc(O)cc2)C(=O)N[C@@H](CCCN=C(N)N)C(=O)N[C@@H](CC(C)C)C(=O)N[C@@H](CCCN=C(N)N)C(=O)N[C@@H](Cc2ccc(O)cc2)C(N)=O)NC(=O)[C@@H]2CCCN2C(=O)[C@@H](NC(=O)[C@@H](N)[C@@H](C)CC)CCC(=O)NC[C@@H](C(=O)N[C@@H](Cc2ccc(O)cc2)C(=O)N[C@@H](CCCN=C(N)N)C(=O)N[C@@H](CC(C)C)C(=O)N[C@@H](CCCN=C(N)N)C(=O)N[C@@H](Cc2ccc(O)cc2)C(N)=O)NC(=O)[C@@H]2CCCN2C1=O (I: H-IEP[Dap]YRLRY-NH2 / II: H-IEP[Dap]YRLRY-NH2; amide I:2-II:4, I:4-II:2)
